# Measurements collected from several papers.
# Each line is one published result; the experiments were not run side by side.
# Target: Casein kinase I isoform alpha (CSNK1A1, Homo sapiens, UniProt P48729)
SMILES,assay,system,conditions,endpoint,result
CO[C@H]1CC[C@H](CNc2ccc(S(=O)(=O)NC(=O)c3ccc(N4CCN(CC5=C(c6ccc(Cl)cc6)CC(C)(C)CC5)CC4)cc3Oc3cnc4[nH]ccc4c3)cc2[N+](=O)[O-])CC1,"cell-free assay, competition with immobilised ligand",,1 µM,remaining binding,85%
CC(C)(C)c1nc(-c2cccc(NS(=O)(=O)c3c(F)cccc3F)c2F)c(-c2ccnc(N)n2)s1,"enzyme activity, inhibitor, radiometric",,1 µM,remaining activity,94%
COc1cc(-c2cn(C3CCc4c(F)cccc4N(CC(F)(F)F)C3=O)nn2)ccc1-n1cnc(C)c1 (centres unmarked),"cell-free assay, competition with immobilised ligand",,1 µM,remaining binding,100%
CCN1CCN(Cc2ccc(NC(=O)c3ccc(C)c(/C=C/c4cnc5[nH]ccc5c4OC)c3)cc2C(F)(F)F)CC1,"target engagement in cells, inhibitor, chemoproteomics",A-375,50 nM,inhibition,-59.4%
O=C1Cc2c([nH]c3ccc(Br)cc23)-c2ccccc2N1,cell-free assay,,0.5 µM,remaining signal,95.1%
COc1cc2ncnc(Nc3ccc(Oc4ccccc4)cc3C)c2cc1OC,"enzyme activity, inhibitor",,1 µM,inhibition,3%
CCN1CCN(Cc2ccc(NC(=O)c3ccc(C)c(Oc4ccnc5[nH]ccc45)c3)cc2C(F)(F)F)CC1,"target engagement in cells, inhibitor, chemoproteomics",A-375,50 nM,inhibition,-28%
CNc1cccc2cc(C(=O)Nc3ccc(C(=O)O)cc3)c(=O)[nH]c12,"enzyme activity, inhibitor",,10 µM,inhibition,3.5%
Cc1ccc(C(=O)Nc2ccc(CN3CCN(C)CC3)c(C(F)(F)F)c2)cc1C#Cc1cnc2cccnn12,"enzyme activity, inhibitor",,23.5 nM,remaining activity,86%
Cc1cc(Nc2cc(N3CCN(C)CC3)nc(Sc3ccc(NC(=O)C4CC4)cc3)n2)[nH]n1,"enzyme activity, inhibitor",,0.5 µM,activity vs control,96.7%
O=C(Nc1cnn(-c2csc(C(=O)NC3COC3)c2)c1)Nc1c(F)cccc1Cl,"enzyme activity, inhibitor",,5 µM,remaining activity,76.6%
CN(CCCC(F)(F)F)c1nccc(-c2cnn3ncccc23)n1,binding,,1 µM,remaining binding,86%
CCc1ccccc1C(=O)Nc1n[nH]c2c(C)c(F)c(C3C(C#N)=C(C)N(C)C(C)=C3C#N)cc12,"cell-free assay, competition with immobilised ligand",,1 µM,remaining binding,96%
CN(C)C1CCN(CC#Cc2nn(C3CCCC3)c3nc(NCc4ccccc4)ncc23)C1 (centres unmarked),"enzyme activity, inhibitor, FRET",,0.1 µM,inhibition,2%
N#CCCc1ccc2c(c1)-c1[nH]c3ccc([N+](=O)[O-])cc3c1CC(=O)N2,cell-free assay,,0.5 µM,remaining signal,95.1%
O=C(NS(=O)(=O)c1ccc(NCC2CCOCC2)c([N+](=O)[O-])c1)c1ccc(N2CCN(Cc3ccc(C(F)(F)F)cc3-c3ccc(Cl)cc3)CC2)cc1Oc1cnc2[nH]ccc2c1,"cell-free assay, competition with immobilised ligand",,1 µM,remaining binding,96%
COc1cc2ncnc(Nc3ccc(F)c(Cl)c3)c2cc1OCCCN1CCOCC1,cell-free assay,,0.5 µM,remaining signal,98.6%
CN(C)C(=O)Cn1cc(-c2nc([C@@](C)(c3ccc(-c4cnc(N)nc4)cc3)C3CC3)no2)cn1,"cell-free assay, competition with immobilised ligand",,1 µM,remaining binding,100%
O=C1NC(=O)c2cc(Nc3ccc(F)cc3)c(Nc3ccc(F)cc3)cc21,"cell-free assay, inhibitor",,0.5 µM,remaining signal,88%
c1ccc(CNc2nc(N3CCOc4ccccc43)nc3c2CCCC3)cc1,"target engagement in cells, inhibitor, chemoproteomics",,20 mM,inhibition,-1.4%
Nc1cnc(N2CCc3cc(S(=O)(=O)Nc4c(F)cc(Cl)cc4F)cc(N4CCCC4=O)c32)nc1,"cell-free assay, competition with immobilised ligand",,1 µM,remaining binding,100%
CCCS(=O)(=O)Nc1ccc(F)c(C(=O)c2c[nH]c3ncc(-c4ccc(Cl)cc4)cc23)c1F,"enzyme activity, inhibitor",,1 µM,inhibition,< 10%
CCC(=O)N[C@@H]1CC[C@H](C(=O)N(C)c2ccc(-c3nc4ccccc4o3)cc2)C1,"cell-free assay, competition with immobilised ligand",,1 µM,remaining binding,100%
O=C(Nc1cnn(-c2csc(C(=O)NC3COC3)c2)c1)Nc1ccccc1Cl,"enzyme activity, inhibitor",,5 µM,remaining activity,98.5%
Cc1cc(-n2nc(Cc3cc(F)cc(C(F)(F)F)c3)nc2C)ccc1C(N)=O,"cell-free assay, competition with immobilised ligand",,1 µM,remaining binding,100%
Cc1ccc(C(=O)NCc2ccsc2)cc1C#Cc1cn(C(C)C)c2ncnc(N)c12,"enzyme activity, inhibitor",,1 µM,activity vs control,86%
